Reference: ChEMBL document CHEMBL4229344 (Eur J Med Chem, 2018)

Tests used:
[1] = molecular target: AP2-associated protein kinase 1 (Homo sapiens) (UniProt Q2M2I8); experiment: Binding affinity to human wild-type AAK1 (G25 to L333 residues) expressed in bacterial expression system assessed as residual binding level at 1 uM by Kinomescan method relative to control
Procedure, shortened: (§1)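 Single-concentration (1 μM) competition-binding screen run by KINOMEscan against a panel of 468 purified kinases and mutants. The read-out is the relative binding activity of the test compound to each kinase.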

[2] = molecular target: Tyrosine-protein kinase ABL2 (Homo sapiens) (UniProt P42684); experiment: Binding affinity to wild-type human ABL2 (A248 to G542 residues) expressed in bacterial expression system assessed as residual binding level at 1 uM by Kinomescan method relative to control
Procedure, shortened: (§2)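 KINOMEscan competition binding against 468 purified kinases/mutants, test compound at 1 µM; residual binding relative to control.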

[3] = molecular target: RAC-gamma serine/threonine-protein kinase (Homo sapiens) (UniProt Q9Y243); experiment: Binding affinity to wild-type human partial length AKT3 expressed in bacterial expression system assessed as residual binding level at 1 uM by Kinomescan method relative to control
Procedure, shortened: (§3)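 Kinome-wide competition binding screen against a panel of 468 purified kinases/mutants, with the test compound at a single concentration of 1 μM. Read-out is the relative binding activity of each kinase in the presence of compound.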

[4] = molecular target: Casein kinase I isoform alpha-like (Homo sapiens) (UniProt Q8N752); experiment: Binding affinity to wild-type human full length CSNK1A1L (M1 to N337 residues) expressed in bacterial expression system assessed as residual binding level at 1 uM by Kinomescan method relative to control; procedure, shortened: as §1
[5] = molecular target: Dual specificity tyrosine-phosphorylation-regulated kinase 1A (Homo sapiens) (UniProt Q13627); experiment: Binding affinity to wild-type human partial length DYRK1A (H129 to S509 residues) expressed in mammalian expression system assessed as residual binding level at 1 uM by Kinomescan method relative to control
[6] = molecular target: Epidermal growth factor receptor (Homo sapiens) (UniProt P00533); experiment: Binding affinity to human partial length EGFR E746-A750del mutant expressed in bacterial expression system assessed as residual binding level at 1 uM by Kinomescan method relative to control
Procedure, shortened: (§4)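 Kinome-wide single-concentration binding screen (KINOMEscan) at 1 μM against a panel of 468 purified kinases and mutants. Read-out is relative binding of each kinase compared with control. Selectivity across the panel was summarised as an S(10) score.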

[7] = molecular target: Ephrin type-B receptor 1 (Homo sapiens) (UniProt P54762); experiment: Binding affinity to wild-type human partial length EPHB1 (P589 to T911 residues) expressed in bacterial expression system assessed as residual binding level at 1 uM by Kinomescan method relative to control
[8] = molecular target: Fibroblast growth factor receptor 2 (Homo sapiens) (UniProt P21802); experiment: Binding affinity to wild-type human partial length FGFR2 (D457 to E769 residues) expressed in bacterial expression system assessed as residual binding level at 1 uM by Kinomescan method relative to control; procedure, shortened: as §3
[9] = molecular target: Receptor-type tyrosine-protein kinase FLT3 (Homo sapiens) (UniProt P36888); experiment: Binding affinity to wild-type human partial length autoinhibited FLT3 (H564 to Y969 residues) expressed in mammalian expression system assessed as residual binding level at 1 uM by Kinomescan method relative to control
[10] = molecular target: Inhibitor of nuclear factor kappa-B kinase subunit beta (Homo sapiens) (UniProt O14920); experiment: Binding affinity to wild-type human full length IKK-beta (M1 to S756 residues) expressed in mammalian expression system assessed as residual binding level at 1 uM by Kinomescan method relative to control; procedure, shortened: as §1
[11] = molecular target: Myosin light chain kinase, smooth muscle (Homo sapiens) (UniProt Q15746); experiment: Binding affinity to wild-type human full length MYLK (M854 to E1845 residues) expressed in mammalian expression system assessed as residual binding level at 1 uM by Kinomescan method relative to control
Procedure, shortened: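 Single-concentration KINOMEscan (DiscoverX) binding screen at 1 μM against a panel of 468 purified kinases and mutants. The read-out is binding relative to control.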

[12] = molecular target: Serine/threonine-protein kinase Nek2 (Homo sapiens) (UniProt P51955); experiment: Binding affinity to wild-type human partial length NEK2 (M1 to K309 residues) expressed in bacterial expression system assessed as residual binding level at 1 uM by Kinomescan method relative to control
Procedure, shortened: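 KINOMEscan competition binding against a panel of 468 purified kinases/mutants, compound tested at 1 μM; readout is relative binding activity versus control.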

[13] = molecular target: Phosphatidylinositol 4-phosphate 3-kinase C2 domain-containing subunit beta (Homo sapiens) (UniProt O00750); experiment: Binding affinity to wild-type human partial length PIK3C2B (M1 to L1634 residues) expressed in mammalian expression system assessed as residual binding level at 1 uM by Kinomescan method relative to control
[14] = system: Phosphatidylinositol 4,5-bisphosphate 3-kinase catalytic subunit alpha isoform (Homo sapiens), P42336 [H1047L]; experiment: Binding affinity to human partial length PIK3CA H1047L mutant (R108 to N1068 residues) expressed in mammalian expression system assessed as residual binding level at 1 uM by Kinomescan method relative to control; procedure, shortened: as §4
[15] = molecular target: Phosphatidylinositol 4,5-bisphosphate 3-kinase catalytic subunit beta isoform (Homo sapiens) (UniProt P42338); experiment: Binding affinity to wild-type human partial length PIK3CB (P118 to S1070 residues) expressed in mammalian expression system assessed as residual binding level at 1 uM by Kinomescan method relative to control
[16] = molecular target: Serine/threonine-protein kinase SIK2 (Homo sapiens) (UniProt Q9H0K1); experiment: Binding affinity to wild-type human full length SIK2 (M1 to N926 residues) expressed in bacterial expression system assessed as residual binding level at 1 uM by Kinomescan method relative to control; procedure, shortened: as §2
[17] = molecular target: Serine/threonine-protein kinase 35 (Homo sapiens) (UniProt Q8TDR2); experiment: Binding affinity to wild-type human partial length STK35 (G182 to A534 residues) expressed in bacterial expression system assessed as residual binding level at 1 uM by Kinomescan method relative to control
[18] = molecular target: Mitogen-activated protein kinase kinase kinase 19 (Homo sapiens) (UniProt Q56UN5); experiment: Binding affinity to wild-type human partial length YSK4 (T1019 to H1328 residues) expressed in mammalian expression system assessed as residual binding level at 1 uM by Kinomescan method relative to control
[19] = molecular target: Tyrosine-protein kinase ZAP-70 (Homo sapiens) (UniProt P43403); experiment: Binding affinity to wild-type human partial length ZAP70 (D20 to G299 residues) expressed in mammalian expression system assessed as residual binding level at 1 uM by Kinomescan method relative to control
EOL1 = experiment: Antitumor activity against human EOL-1 cells xenografted in nu/nu mouse assessed as tumor growth inhibition at 100 mg/kg/day, ip; format: functional; conditions: read-out: TGI
Procedure, shortened: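 Female nu/nu mice (6 weeks) given subcutaneous right-flank injection of 5 million EOL-1 cells in PBS/Matrigel 1:1. At 200–400 mm3 tumors, randomized to groups of 6 and dosed daily i.p. for 14 days at 25, 50 or 100 mg/kg/d in 0.5% methylcellulose/0.4% Tween80. Tumor volume = W²×L/2, measured daily.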

Serine/threonine-protein kinase Nek2 (Homo sapiens), sequence (P51955 whole entry, the tested form may be a part): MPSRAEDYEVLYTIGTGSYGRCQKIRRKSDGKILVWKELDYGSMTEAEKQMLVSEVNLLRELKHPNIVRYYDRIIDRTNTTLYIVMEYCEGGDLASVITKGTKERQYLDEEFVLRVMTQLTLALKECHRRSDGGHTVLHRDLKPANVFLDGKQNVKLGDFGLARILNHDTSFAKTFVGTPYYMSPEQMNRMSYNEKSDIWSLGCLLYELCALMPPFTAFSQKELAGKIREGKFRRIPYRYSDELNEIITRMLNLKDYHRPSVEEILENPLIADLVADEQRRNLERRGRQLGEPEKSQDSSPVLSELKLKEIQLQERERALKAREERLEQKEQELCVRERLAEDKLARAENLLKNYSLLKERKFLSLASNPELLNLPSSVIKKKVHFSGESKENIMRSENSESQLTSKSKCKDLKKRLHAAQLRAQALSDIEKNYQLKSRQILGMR
Tyrosine-protein kinase ABL2 (Homo sapiens), sequence (P42684 whole entry, the tested form may be a part): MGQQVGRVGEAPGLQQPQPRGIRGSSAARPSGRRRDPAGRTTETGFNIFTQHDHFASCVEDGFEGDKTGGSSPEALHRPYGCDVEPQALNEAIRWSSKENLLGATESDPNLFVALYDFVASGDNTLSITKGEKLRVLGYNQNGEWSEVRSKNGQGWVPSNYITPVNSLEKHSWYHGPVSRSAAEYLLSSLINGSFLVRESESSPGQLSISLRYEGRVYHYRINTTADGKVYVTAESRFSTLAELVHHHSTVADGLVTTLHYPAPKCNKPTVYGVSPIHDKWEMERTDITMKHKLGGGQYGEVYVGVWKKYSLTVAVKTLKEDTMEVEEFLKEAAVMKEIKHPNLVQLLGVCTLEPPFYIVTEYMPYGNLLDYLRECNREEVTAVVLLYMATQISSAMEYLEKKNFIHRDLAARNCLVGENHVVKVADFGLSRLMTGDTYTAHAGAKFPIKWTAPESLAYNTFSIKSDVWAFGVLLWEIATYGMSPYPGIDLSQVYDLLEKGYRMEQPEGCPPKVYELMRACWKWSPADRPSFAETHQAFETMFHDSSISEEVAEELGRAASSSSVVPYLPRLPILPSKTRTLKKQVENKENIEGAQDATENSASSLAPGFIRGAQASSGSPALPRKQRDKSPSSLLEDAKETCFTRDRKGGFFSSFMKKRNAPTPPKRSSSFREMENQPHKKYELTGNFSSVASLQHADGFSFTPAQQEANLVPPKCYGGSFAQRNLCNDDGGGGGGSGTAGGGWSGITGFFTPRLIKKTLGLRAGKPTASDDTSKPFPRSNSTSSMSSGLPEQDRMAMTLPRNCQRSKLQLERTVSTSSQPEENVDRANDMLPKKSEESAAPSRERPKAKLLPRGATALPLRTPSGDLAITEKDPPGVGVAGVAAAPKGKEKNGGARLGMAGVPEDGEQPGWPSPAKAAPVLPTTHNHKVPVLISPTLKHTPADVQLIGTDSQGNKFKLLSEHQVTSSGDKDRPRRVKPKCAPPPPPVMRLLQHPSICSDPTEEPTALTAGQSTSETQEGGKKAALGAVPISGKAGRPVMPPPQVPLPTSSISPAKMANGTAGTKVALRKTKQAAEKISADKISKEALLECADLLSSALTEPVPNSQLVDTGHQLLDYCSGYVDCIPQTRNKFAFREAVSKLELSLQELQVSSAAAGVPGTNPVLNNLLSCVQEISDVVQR
Receptor-type tyrosine-protein kinase FLT3 (Homo sapiens), sequence (P36888 whole entry, the tested form may be a part): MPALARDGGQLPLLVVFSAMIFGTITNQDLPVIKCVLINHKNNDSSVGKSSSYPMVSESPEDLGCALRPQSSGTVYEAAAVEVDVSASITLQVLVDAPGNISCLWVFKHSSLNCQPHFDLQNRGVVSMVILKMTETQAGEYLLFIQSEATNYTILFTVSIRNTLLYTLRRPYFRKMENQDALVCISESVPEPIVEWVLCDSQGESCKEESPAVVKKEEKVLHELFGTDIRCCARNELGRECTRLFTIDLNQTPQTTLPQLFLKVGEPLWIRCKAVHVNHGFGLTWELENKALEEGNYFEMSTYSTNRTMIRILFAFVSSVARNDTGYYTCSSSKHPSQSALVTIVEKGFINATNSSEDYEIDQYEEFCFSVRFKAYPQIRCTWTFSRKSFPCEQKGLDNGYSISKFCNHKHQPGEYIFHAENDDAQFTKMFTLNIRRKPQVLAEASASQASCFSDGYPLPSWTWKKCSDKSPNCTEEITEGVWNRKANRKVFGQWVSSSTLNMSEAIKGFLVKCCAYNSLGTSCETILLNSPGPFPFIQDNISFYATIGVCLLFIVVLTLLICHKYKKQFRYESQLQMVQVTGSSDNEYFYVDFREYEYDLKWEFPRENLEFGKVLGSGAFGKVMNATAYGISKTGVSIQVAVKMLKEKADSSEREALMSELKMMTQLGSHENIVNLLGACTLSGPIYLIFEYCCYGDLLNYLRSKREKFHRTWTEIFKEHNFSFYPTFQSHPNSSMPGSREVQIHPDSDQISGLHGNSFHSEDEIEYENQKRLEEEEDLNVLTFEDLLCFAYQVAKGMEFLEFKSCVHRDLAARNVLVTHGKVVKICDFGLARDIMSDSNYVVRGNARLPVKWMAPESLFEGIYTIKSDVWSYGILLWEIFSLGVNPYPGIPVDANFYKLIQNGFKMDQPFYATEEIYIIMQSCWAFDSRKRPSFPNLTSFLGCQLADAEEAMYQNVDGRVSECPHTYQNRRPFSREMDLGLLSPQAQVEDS
Tyrosine-protein kinase ZAP-70 (Homo sapiens), sequence (P43403 whole entry, the tested form may be a part): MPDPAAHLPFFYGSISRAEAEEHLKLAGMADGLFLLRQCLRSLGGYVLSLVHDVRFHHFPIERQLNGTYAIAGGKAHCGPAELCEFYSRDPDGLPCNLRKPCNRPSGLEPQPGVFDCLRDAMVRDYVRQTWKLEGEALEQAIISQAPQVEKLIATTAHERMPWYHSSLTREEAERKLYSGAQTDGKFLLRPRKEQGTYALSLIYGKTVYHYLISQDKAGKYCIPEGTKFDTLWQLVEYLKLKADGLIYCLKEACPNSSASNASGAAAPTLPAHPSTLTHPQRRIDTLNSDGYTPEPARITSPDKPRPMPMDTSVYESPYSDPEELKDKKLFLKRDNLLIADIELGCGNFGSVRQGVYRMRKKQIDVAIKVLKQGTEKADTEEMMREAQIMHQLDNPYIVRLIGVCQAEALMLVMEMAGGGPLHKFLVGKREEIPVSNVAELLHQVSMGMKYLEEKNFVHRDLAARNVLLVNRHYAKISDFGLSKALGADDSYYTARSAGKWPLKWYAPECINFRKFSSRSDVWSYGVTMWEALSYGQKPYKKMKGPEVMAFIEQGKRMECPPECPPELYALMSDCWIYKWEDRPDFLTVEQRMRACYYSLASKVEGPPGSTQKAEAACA
Casein kinase I isoform alpha-like (Homo sapiens), sequence (Q8N752 whole entry, the tested form may be a part, canonical isoform): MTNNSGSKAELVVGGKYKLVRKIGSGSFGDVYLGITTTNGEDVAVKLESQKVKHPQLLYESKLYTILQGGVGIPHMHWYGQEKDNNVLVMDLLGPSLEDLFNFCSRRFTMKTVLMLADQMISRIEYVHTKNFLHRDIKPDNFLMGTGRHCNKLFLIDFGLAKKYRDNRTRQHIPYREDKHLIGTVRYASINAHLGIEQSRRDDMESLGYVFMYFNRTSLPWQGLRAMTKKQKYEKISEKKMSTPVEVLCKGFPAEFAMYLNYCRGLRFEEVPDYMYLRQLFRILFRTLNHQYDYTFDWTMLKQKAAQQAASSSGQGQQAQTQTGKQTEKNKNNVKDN
Mitogen-activated protein kinase kinase kinase 19 (Homo sapiens), sequence (Q56UN5 whole entry, the tested form may be a part): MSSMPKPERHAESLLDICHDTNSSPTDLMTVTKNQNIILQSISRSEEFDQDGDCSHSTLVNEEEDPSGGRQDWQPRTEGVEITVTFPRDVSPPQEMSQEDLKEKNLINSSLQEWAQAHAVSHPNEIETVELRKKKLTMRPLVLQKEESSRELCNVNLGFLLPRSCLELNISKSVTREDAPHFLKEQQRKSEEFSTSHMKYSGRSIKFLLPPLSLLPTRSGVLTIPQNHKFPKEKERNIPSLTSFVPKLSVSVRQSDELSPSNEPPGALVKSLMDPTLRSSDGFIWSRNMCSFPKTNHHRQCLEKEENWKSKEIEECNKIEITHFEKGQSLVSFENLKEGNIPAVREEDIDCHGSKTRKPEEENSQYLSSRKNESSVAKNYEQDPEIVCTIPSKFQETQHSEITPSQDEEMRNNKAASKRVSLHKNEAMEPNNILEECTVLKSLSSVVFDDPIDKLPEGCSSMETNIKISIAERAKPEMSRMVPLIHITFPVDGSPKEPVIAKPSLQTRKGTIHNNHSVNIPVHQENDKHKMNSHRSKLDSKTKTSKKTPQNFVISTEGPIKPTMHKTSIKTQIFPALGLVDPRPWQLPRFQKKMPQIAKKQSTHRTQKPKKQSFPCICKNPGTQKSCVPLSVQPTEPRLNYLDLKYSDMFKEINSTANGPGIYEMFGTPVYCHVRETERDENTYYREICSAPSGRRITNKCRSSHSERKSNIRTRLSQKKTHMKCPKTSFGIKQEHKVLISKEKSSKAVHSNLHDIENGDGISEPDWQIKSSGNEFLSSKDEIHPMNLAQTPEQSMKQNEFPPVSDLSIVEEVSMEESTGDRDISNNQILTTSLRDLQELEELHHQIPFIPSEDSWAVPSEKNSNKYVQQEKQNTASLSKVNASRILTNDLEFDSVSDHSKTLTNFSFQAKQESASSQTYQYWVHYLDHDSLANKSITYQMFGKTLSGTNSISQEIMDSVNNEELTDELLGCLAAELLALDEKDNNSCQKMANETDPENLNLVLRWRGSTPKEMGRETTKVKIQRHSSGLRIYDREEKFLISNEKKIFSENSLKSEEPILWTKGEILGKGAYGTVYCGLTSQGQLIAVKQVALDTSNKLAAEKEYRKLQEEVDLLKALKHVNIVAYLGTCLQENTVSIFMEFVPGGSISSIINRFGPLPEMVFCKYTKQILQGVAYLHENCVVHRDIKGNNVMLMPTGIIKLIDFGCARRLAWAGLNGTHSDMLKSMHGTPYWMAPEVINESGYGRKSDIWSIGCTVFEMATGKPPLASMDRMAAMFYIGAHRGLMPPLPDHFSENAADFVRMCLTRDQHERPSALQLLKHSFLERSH

Compound `Cc1ccc(NC(=O)c2ccc(CN(CCN(C)C)C(=O)c3cccnc3)cc2)cc1Nc1nccc(-c2cccnc2)n1` has an Activity [1] of 100%, an Activity [2] of 69% and an Activity [3] of 92%. For the same compound, the Activity [4] was 93%, the Activity [5] was 100% and the Activity [6] was 100%. For the same compound, the Activity [7] was 100%, the Activity [8] was 80% and the Activity [9] was 100%. It also gave an Activity [10] of 96%, an Activity [11] of 100% and an Activity [12] of 91%. The Activity [13] was 97%, the Activity [14] was 88% and the Activity [15] was 100%. The Activity [16] was 87%, the Activity [17] was 100% and the Activity [18] was 96%. For the same compound, the Activity [19] was 100% and the inhibition in vivo at 100 mg/kg/day (EOL1) was 100%.
